Screening data: PubChem BioAssay, The Scripps Research Institute Molecular Screening Center
ABHD4 inh: ABHD4 (mouse) inhibition, primary FP screen; purified mABHD4, FP-Rh probe fluorescence polarization; inhibition, % at 8.92 µM; 370,000 tested, 0.54% active; AID 720543;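 active = inhibition exceeding the mean over every tested compound plus 3 SD, cut at about 30% in these data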;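 note: 0% = plate median of compound wells and 100% = S159A mutant with DMSO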
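Assay system: Wild-type mouse ABHD4 protein | Medium: HEPES pH 7.0 buffer, 150 mM NaCl, 0.01% Pluronic F-127 | Incubation: Enzyme–compound pre-incubation 45 min, then probe 60 min, both 25 °C | Technique: Fluorescence polarization with parallel and perpendicular emission, 525/598 nm | Evaluation: % inhibition of FP-Rh probe binding versus controls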
SIAE primary: blocks human sialic acid acetylesterase; Q9HAT2; SIAE FP-Rh probe binding, fluorescence polarization; inhibition, % at 9.66 µM; 370,000 tested, 0.69% active;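 active = inhibition above a cutoff: mean of compounds within the control limits plus 3 SD of those, cut at about 17% in these data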;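 note: 0% = plate median of compound wells and 100% = probe without SIAE protein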
Target sequence (Q9HAT2 whole entry, looked up): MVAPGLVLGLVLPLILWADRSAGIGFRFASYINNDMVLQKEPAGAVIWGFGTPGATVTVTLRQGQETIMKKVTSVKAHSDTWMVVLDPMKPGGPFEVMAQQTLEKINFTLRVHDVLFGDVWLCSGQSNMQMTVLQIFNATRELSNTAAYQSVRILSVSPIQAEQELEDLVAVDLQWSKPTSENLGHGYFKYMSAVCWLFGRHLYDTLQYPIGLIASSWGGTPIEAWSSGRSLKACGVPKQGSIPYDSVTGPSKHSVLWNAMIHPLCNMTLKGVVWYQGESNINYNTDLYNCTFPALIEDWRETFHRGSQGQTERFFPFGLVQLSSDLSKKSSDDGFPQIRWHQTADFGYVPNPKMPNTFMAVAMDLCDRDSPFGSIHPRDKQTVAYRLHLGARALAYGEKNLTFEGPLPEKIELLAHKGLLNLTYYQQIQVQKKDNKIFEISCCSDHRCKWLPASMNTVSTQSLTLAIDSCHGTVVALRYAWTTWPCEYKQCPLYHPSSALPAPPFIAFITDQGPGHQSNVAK
HTRA1 inh: blocks human HTRA1 serine peptidase. 340,000 tested, 0.5% active. Q92743. recombinant HTRA1, FP-rhodamine activity-based probe, fluorescence polarization. inhibition, % at 5.96 µM; in the data active = inhibition above about 36%;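 note: 0% = enzyme with DMSO and 100% = wells lacking enzyme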
TCR CD3 inh: blocks the human TCR-CD3 interaction; inhibition, % at 9.4 µM; 360,000 tested, 0.37% active; AID 651800; TAMRA-labeled TCR probe fluorescence, biochemical;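 note: recombinant mutant TCR 2C K166C tagged with TAMRA read by polarization; 0% = receptor in buffer alone and 100% = receptor with positive control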
DDE Tn7 FP inh: disrupts Tn7 cyclic peptide binding to fibrin D-Dimer-E complex; FP displacement of FITC-Tn7 peptide from fibrin DD(E); 0% = median of compound wells per plate; inhibition, % at 8.3 µM; 370,000 tested, 0.13% active; AID 720508;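 active = inhibition above the mean of compounds falling within the control limits plus 3 SD of them, cut at about 14% in these data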;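 note: 0% = plate median of compound wells and 100% = 10 µM Aha-Tn7 peptide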
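Assay system: Human fibrin DD(E) protein | Medium: Tris buffer with calcium and detergent, pH 7.8 | Reagent: 0.1 µM fluorescent Tn7 | Compound dosing: Single point at 8.3 µM | Times: 10 min preincubation, 3 h with tracer, room temperature | Detection: Fluorescence polarization of the labelled Tn7 tracer | Controls: Aha-Tn7 high control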
DDE Tn6 FP inh: disrupts Tn6 cyclic peptide binding to fibrin D-Dimer-E complex; P02675; Fibrin DD(E) TRITC-Tn6 fluorescence polarization displacement; inhibition, % at 8.3 µM; 370,000 tested, 0.21% active; AID 720509;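 active = inhibition above a per-campaign cutoff: mean of compounds within control limits plus 3 SD, cut at about 15% in these data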;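 note: 0% = median of all compound wells on the plate and 100% = blocking peptide control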
HTRA1 conf: confirmation of human HTRA1 inhibitors. shares compounds with HTRA1 inh. recombinant HTRA1, FP-rhodamine activity-based probe, fluorescence polarization. inhibition, % at 5.96 µM. 1,600 tested, 66% active. AID 540248;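 active = mean inhibition over three repeats above a set limit taken from the earlier primary screen, cut at about 37% in these data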;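 note: 0% = HTRA1 with DMSO and 100% = wells lacking HTRA1; inhibitors block probe binding so polarization drops and inhibition rises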
BSA probe FL: BSA probe counter-screen for TCR-CD3 inhibitors | AID 652035 | 1,200 tested, 10% active | shares compounds with TCR CD3 inh | TAMRA-labeled BSA probe fluorescence counterscreen | inhibition, % at 9.4 µM; in the data active = inhibition above about 23%;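 note: 0% = buffer low control and 100% = reference high control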
TCR-CD3 conf: TCR-CD3 interaction inhibition, confirmation; shares compounds with TCR CD3 inh; TAMRA-labeled TCR probe fluorescence binding assay; inhibition, % at 9.4 µM; 1,200 tested, 48% active; AID 652036
Tn6 DDE ctr: counter-screen for inhibitors of Tn6 peptide binding to fibrin DD(E); shares compounds with DDE Tn6 FP inh; inhibition, % at 8.3 µM; TRITC-Tn6 fluorescence polarization displacement; 0% = median of compound wells, not DMSO; 680 tested, 2% active;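 active = inhibition above the mean of test compounds lying between the control limits plus 3 SD of those, cut at about 14% in these data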;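 note: 0% = median of compound wells and 100% = wells with Aha-Tn7 blocking peptide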
DDE Tn6 confirm: confirmation of inhibitors of Tn6 binding to human fibrin DD(E). shares compounds with DDE Tn6 FP inh. FP displacement of TRITC-Tn6 peptide from DD(E); 0% = per-plate median of test wells. inhibition, % at 8.3 µM. 680 tested, 10% active;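 active = inhibition above the mean of compounds lying within the control limits plus 3 SD, cut at about 16% in these data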;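 note: 100% = high control wells holding a competing inhibitor peptide at 10 µM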
mABHD4 conf: confirmation of mouse ABHD4 inhibitors | shares compounds with ABHD4 inh | AID 720658 | inhibition, % at 8.92 µM | 1,800 tested, 55% active | purified mABHD4, FP-Rh probe fluorescence polarization;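 active = mean inhibition across replicates above the hit cutoff set in the primary screen, cut at about 30% in these data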;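 note: 0% = wild-type ABHD4 with DMSO and 100% = catalytically dead S159A mutant with DMSO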
An asterisk follows results filed as active; · = not tested or not shown; + = active, no number; ! = repeats disagree. This is a sample that favours compounds with a hit; in the whole collection about 1.8% have one here. Cut-off read from the data, not from the text of the source, unless noted: active = inhibition above about 19%; inactive = the rest.

SMILES	ABHD4 inh	SIAE primary	HTRA1 inh	TCR CD3 inh	DDE Tn7 FP inh	DDE Tn6 FP inh	HTRA1 conf	mABHD4 conf	others
COc1ccc(OC)c(CN(CC(F)(F)F)S(=O)(=O)c2ccccc2Br)c1	-4	-8	·	0	2	-2	·	·
O=c1cc(-c2ccc(O)cc2)oc2c(O)c(O)c(O)c(O)c12	36*	13	52*	23*	-4	-4	59*	17	BSA probe FL=0;TCR-CD3 conf=38*
CCCCCC(=O)NC1CCCCN(Cc2cccc(Cl)c2)C1=O (stereo not drawn)	3	6	·	·	-12	0	·	·
Cc1ccc(NC(=S)NNc2ccc(C(=O)O)cc2[N+](=O)[O-])cc1C	69*	7	49*	28*	-4	-3	41*	47*	BSA probe FL=-4;TCR-CD3 conf=15
CO[C@H]1/C=C/O[C@@]2(C)Oc3c(C)c(O)c4c(O)c(c(C=NN5CCN(C)CC5)c(O)c4c3C2=O)NC(=O)/C(C)=C\C=C\[C@H](C)[C@H](O)[C@@H](C)[C@@H](O)[C@@H](C)[C@H](OC(C)=O)[C@@H]1C	35*	6	36*	4	2	4	7	3
Cn1c2ccccc2c2ccc3c(c21)C(=O)C=CC3=O	42*	-2	40*	8	0	2	63*	72*
O=C1c2ccccc2C(=O)c2c(O)c(O)cc(O)c21	73*	12	72*	25*	3	65*	71*	61*	BSA probe FL=44*;TCR-CD3 conf=34*;Tn6 DDE ctr=7;DDE Tn6 confirm=88*
CCC(=O)OCCCN1CCC2(CCC(c3ccccc3)CC2)C1=O (stereo not drawn)	0	-4	·	·	1	1	·	·
O=C(OCCN1CCN(C2CN(Cc3cn(Cc4ccccc4C(F)(F)F)nn3)S(=O)(=O)C2)CC1)c1cc2ccccc2o1 (stereo not drawn)	1	6	·	·	4	6	·	·
COc1ccc2c(c1)CCCN2C(=O)C1CCCN(S(=O)(=O)c2ccc(C(C)(C)C)cc2)C1 (stereo not drawn)	-5	-3	·	·	-3	-10	·	·
COCCCNc1c2c3c(cccc3[nH]c1=O)C(=O)c1ccccc1-2	109*	-6	126*	172*	6	86*	120*	178*	BSA probe FL=+;TCR-CD3 conf=185*
CCN1C(=O)[C@@H]2[C@@H]3CN(S(=O)(=O)c4ccc(C)cc4)[C@@H](c4ccccc4)[C@@H]3C(=O)C[C@@H]2C1=O	2	2	·	1	-7	-6	·	·
COc1ccc2c(c1)CN1C(=O)N(C3CCCC3)S(=O)(=O)CC21 (stereo not drawn)	6	-8	·	·	2	8	·	·
CC1=C[C@]2(C[N+](Cc3ccccc3)=C(N)N2)n2c(=O)n(-c3ccccc3)c(=O)n2C1	3	2	·	·	2	5	·	·
COc1ccc(S(=O)(=O)N[C@H](C(=O)O)C(C)C)cc1	1	-2	6	0	-1	-1	·	·
COc1cccc(Cn2cc(COC(=O)NCC(C)C)nn2)c1	0	8	·	·	-2	-4	·	·
C=C1c2cccc(O)c2C(=O)C2C(=O)[C@]3(O)C(=O)C(C(N)=O)C(=O)[C@@H](N(C)C)[C@@H]3[C@@H](O)[C@H]12 (stereo partly drawn)	85*	47*	46*	28*	-1	-10	38*	17	BSA probe FL=-4;TCR-CD3 conf=14
COc1cc(Cn2cc([C@]34C[C@H]5C(=O)N(C)CC(=O)N5[C@H]3N(S(=O)(=O)c3ccccc3)c3ccccc34)c3ccccc32)cc(OC)c1	-1	1	·	·	5	-2	·	·
NC(=S)N=Nc1c(O)cc(O)c2[nH]c(=O)ccc12	34*	12	61*	30*	-1	-6	43*	77*
O=C(O)CSc1cc(NS(=O)(=O)c2ccc(Br)cc2)c2ccccc2c1O	49*	13	46*	-5	3	-8	18	49*
Cc1cc(C(=O)N/N=C/c2ccc(O)c(O)c2O)c(C)n1-c1ccccc1	61*	15	67*	30*	-3	1	67*	47*	BSA probe FL=-18;TCR-CD3 conf=29*
Cc1ccc(NC2=C(NC(=O)c3ccccc3)C(=O)c3ccccc3C2=O)cc1Cl	30*	7	44*	1	0	-12	42*	50*
Cc1ccc(S(=O)(=O)N2CC[C@@]3(Cc4ccccc4)Cc4ccccc4C[C@@H]23)cc1	-10	-4	·	·	-11	3	·	·
CCC(=Nc1ccc(N)cc1)C1=C(O)C(C(=O)OC)C(C)(C)CC1=O (stereo not drawn)	82*	25*	53*	68*	7	125*	1	23	BSA probe FL=12;TCR-CD3 conf=9
C=CCOc1ccc(/C=C2/C(=O)ON=C2C)cc1OC	9	8	-3	2	1	2	·	·
SMILES	ABHD4 inh	SIAE primary	HTRA1 inh	TCR CD3 inh	DDE Tn7 FP inh	DDE Tn6 FP inh	HTRA1 conf	mABHD4 conf	others
Cc1cc2cc(CNC(=S)Nc3ccc(OC(F)F)cc3)ccc2n1C	13	4	52*	14	4	20*	5	·	Tn6 DDE ctr=7;DDE Tn6 confirm=6
CN(CCCOC(=O)c1cc2ccccc2o1)C1CN(Cc2cn(Cc3ccc([N+](=O)[O-])cc3)nn2)S(=O)(=O)C1 (stereo not drawn)	-1	-3	·	·	-5	6	·	·
COc1ccc(-c2cc(=O)oc3c(O)c(O)ccc23)cc1	27	-1	73*	21*	-11	-8	86*	·	BSA probe FL=-2;TCR-CD3 conf=14
O=C(NCc1ccccc1)c1ccc2nc(-c3ccco3)c(-c3ccco3)nc2c1	54*	34*	63*	22*	-5	-6	22	38*	BSA probe FL=-10;TCR-CD3 conf=24*
Brc1ccc(N/N=C(/N=Nc2nn[nH]n2)c2ccccc2)cc1	91*	17*	62*	-2	5	-1	88*	104*
O=C(CSc1nc2ccccc2s1)Nc1ccc(Cl)c(C(=O)O)c1	-12	0	-1	-2	10	3	·	·
O=C(CCc1ccccc1)N[C@H]1[C@H](OC(=O)c2ccco2)CCC[C@]12C(=O)N(Cc1ccccc1)c1ccccc12	1	3	·	·	-2	-1	·	·
Cc1cc2ccccc2n1CCNC(=O)C1CCCCC1	12	-6	36*	16	-8	39*	1	·	Tn6 DDE ctr=0;DDE Tn6 confirm=-3
Cc1cc(O)c(N=Cc2cc3c(cc2[N+](=O)[O-])OCO3)cc1C	45*	8	52*	-7	0	4	6	21
O=C(Nc1ccc(Cl)c(Cl)c1)C1CCCN(c2nnc(-n3cccc3)s2)C1 (stereo not drawn)	-54	1	·	·	-2	7	·	·
